Laboratory results as given in PMC3254186 (Frontiers in Pharmacology, 2011).
Where a name gives a salt, the structure may show the parent alone.

biological target: T1, Kir7.1-M125R (Homo sapiens, UniProt O60928, M125R); experiment: Tl+ flux assay, polyclonal Kir7.1-M125R T-REx-HEK-293 cells; format: cell-based; details: not given
T1 sequence (O60928 1-360 M125R): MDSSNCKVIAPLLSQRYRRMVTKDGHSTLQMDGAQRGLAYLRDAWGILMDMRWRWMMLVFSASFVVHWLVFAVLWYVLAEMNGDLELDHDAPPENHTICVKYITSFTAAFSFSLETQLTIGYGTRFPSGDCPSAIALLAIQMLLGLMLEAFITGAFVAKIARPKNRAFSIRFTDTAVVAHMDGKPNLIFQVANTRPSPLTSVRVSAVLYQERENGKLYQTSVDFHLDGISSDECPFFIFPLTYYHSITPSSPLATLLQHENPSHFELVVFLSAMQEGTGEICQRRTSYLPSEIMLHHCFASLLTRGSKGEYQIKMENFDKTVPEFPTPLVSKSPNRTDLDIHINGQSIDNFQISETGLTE

Row | Compound | activity toward Kir7.1
1 | N=c1n(Cc2ccccc2)c2ccccc2n1CC(O)CN1CCOCC1 (centres unmarked) [Compound 9, 1-(3-benzyl-2-imino-2,3-dihydro-1H-benzo[d]imidazol-1-yl)-3-morpholinopropan-2-ol] | lost activity
2 | N=c1n(Cc2ccccc2)c2ccccc2n1CC(O)COc1ccc(OCc2ccccc2)cc1 (centres unmarked) [Compound 11, 1-(3-benzyl-2-imino-2,3-dihydro-1H-benzo[d]imidazol-1-yl)-3-(4-(benzyloxy)phenoxy)propan-2-ol] | lost activity

biological target: T2, Kir1.1 (S44D) (Rattus norvegicus, UniProt P35560, S44D); experiment: Tl+ flux assay, tetracycline-inducible Kir1.1-S44D T-REx-HEK-293 cells; format: cell-based; details: IC50 Kir1.1, Tl+ flux, mean ± SEM (n = 3)
T2 sequence (P35560 1-391 S44D): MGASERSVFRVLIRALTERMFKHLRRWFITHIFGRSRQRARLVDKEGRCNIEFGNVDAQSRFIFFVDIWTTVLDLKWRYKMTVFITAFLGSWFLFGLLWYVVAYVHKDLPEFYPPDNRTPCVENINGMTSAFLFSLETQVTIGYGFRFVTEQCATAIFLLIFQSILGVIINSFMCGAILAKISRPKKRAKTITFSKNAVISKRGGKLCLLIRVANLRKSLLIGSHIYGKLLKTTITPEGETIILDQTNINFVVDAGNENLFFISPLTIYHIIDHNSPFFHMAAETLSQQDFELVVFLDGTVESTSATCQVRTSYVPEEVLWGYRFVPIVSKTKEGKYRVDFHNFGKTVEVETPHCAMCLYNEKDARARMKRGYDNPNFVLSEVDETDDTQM
Procedure, shortened: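 Monoclonal C1 T-REx-HEK-293 Kir1.1-S44D cells were grown in DMEM with 10% FBS, penicillin/streptomycin, 5 μg/mL blasticidin S and 250 μg/mL hygromycin. Channel expression was induced overnight with tetracycline. Cells were loaded with FluoZin-2 and pre-treated with test compound from 1:3 serial dilutions. Extracellular Tl+ was then added and fluorescence imaged kinetically at 20–23°C. CRC, mean ± SEM, n = 3.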

Row | Compound | IC50
3 | N=c1n(Cc2ccccc2)c2ccccc2n1CC(O)COc1ccc(Cl)cc1Cl (centres unmarked) [Compound 2, 1-(3-benzyl-2-imino-2,3-dihydro-1H-benzo[d]imidazol-1-yl)-3-(2,4-dichlorophenoxy)propan-2-ol] | 7.07 ± 2.3 µM
4 | N=c1n(Cc2ccccc2)c2ccccc2n1CC(O)COc1ccc(Cl)cc1 (centres unmarked) [Compound 3, 1-(3-benzyl-2-imino-2,3-dihydro-1H-benzo[d]imidazol-1-yl)-3-(4-chlorophenoxy)propan-2-ol] | 6.57 ± 3.8 µM
5 | Cc1cccc(OCC(O)Cn2c(=N)n(Cc3ccccc3)c3ccccc32)c1 (centres unmarked) [Compound 4, 1-(3-benzyl-2-imino-2,3-dihydro-1H-benzo[d]imidazol-1-yl)-3-(m-tolyloxy)propan-2-ol] | 11.2 ± 2.8 µM
6 | N=c1n(Cc2ccccc2)c2ccccc2n1CC(O)COc1ccccc1 (centres unmarked) [Compound 5, 1-(3-benzyl-2-imino-2,3-dihydro-1H-benzo[d]imidazol-1-yl)-3-phenoxypropan-2-ol] | 11.7 ± 4.1 µM
7 | Cc1ccccc1OCC(O)Cn1c(=N)n(Cc2ccccc2)c2ccccc21 (centres unmarked) [Compound 6, 1-(3-benzyl-2-imino-2,3-dihydro-1H-benzo[d]imidazol-1-yl)-3-(o-tolyloxy)propan-2-ol] | 11.9 ± 2.2 µM
8 | N=c1n(Cc2ccccc2)c2ccccc2n1CC(O)COc1cc(F)cc(F)c1 (centres unmarked) [Compound 7, 1-(3-benzyl-2-imino-2,3-dihydro-1H-benzo[d]imidazol-1-yl)-3-(3,5-difluorophenoxy)propan-2-ol] | 7.57 ± 2.2 µM
9 | CC(C)c1ccc(OCC(O)Cn2c(=N)n(Cc3ccccc3)c3ccccc32)cc1 (centres unmarked) [Compound 8, 1-(3-benzyl-2-imino-2,3-dihydro-1H-benzo[d]imidazol-1-yl)-3-(4-isopropylphenoxy)propan-2-ol] | 6.77 ± 1.7 µM
10 | N=c1n(Cc2ccccc2)c2ccccc2n1CC(O)CN1CCOCC1 (centres unmarked) [Compound 9, 1-(3-benzyl-2-imino-2,3-dihydro-1H-benzo[d]imidazol-1-yl)-3-morpholinopropan-2-ol] | > 100 µM
11 | N=c1n(Cc2ccccc2)c2ccccc2n1CC(O)COc1ccc(Cc2ccccc2)cc1 (centres unmarked) [Compound 10, 1-(3-benzyl-2-imino-2,3-dihydro-1H-benzo[d]imidazol-1-yl)-3-(4-benzylphenoxy)propan-2-ol] | 6.13 ± 0.23 µM
12 | N=c1n(Cc2ccccc2)c2ccccc2n1CC(O)COc1ccc(OCc2ccccc2)cc1 (centres unmarked) [Compound 11, 1-(3-benzyl-2-imino-2,3-dihydro-1H-benzo[d]imidazol-1-yl)-3-(4-(benzyloxy)phenoxy)propan-2-ol] | 5.23 ± 0.59 µM
13 | N#Cc1ccc(OCC(O)Cn2c(=N)n(Cc3ccccc3)c3ccccc32)cc1 (centres unmarked) [Compound 12, 4-(3-(3-benzyl-2-imino-2,3-dihydro-1H-benzo[d]imidazol-1-yl)-2-hydroxypropoxy)benzonitrile] | 15.7 ± 2.1 µM
14 | COc1ccc(OCC(O)Cn2c(=N)n(Cc3ccccc3)c3ccccc32)cc1 (centres unmarked) [Compound 13, 1-(3-benzyl-2-imino-2,3-dihydro-1H-benzo[d]imidazol-1-yl)-3-(4-methoxyphenoxy)propan-2-ol] | 12.7 ± 1.2 µM
15 | COc1cccc(OCC(O)Cn2c(=N)n(Cc3ccccc3)c3ccccc32)c1 (centres unmarked) [Compound 14, 1-(3-benzyl-2-imino-2,3-dihydro-1H-benzo[d]imidazol-1-yl)-3-(3-methoxyphenoxy)propan-2-ol] | 10.1 ± 2.9 µM
16 | N=c1n(Cc2ccccc2)c2ccccc2n1CC(O)COc1ccccc1Cl (centres unmarked) [Compound 15, 1-(3-benzyl-2-imino-2,3-dihydro-1H-benzo[d]imidazol-1-yl)-3-(2-chlorophenoxy)propan-2-ol] | 8.6 ± 1.2 µM
17 | Cc1cc(OCC(O)Cn2c(=N)n(Cc3ccccc3)c3ccccc32)ccc1Br (centres unmarked) [Compound 16, 1-(3-benzyl-2-imino-2,3-dihydro-1H-benzo[d]imidazol-1-yl)-3-(4-bromo-3-methylphenoxy)propan-2-ol] | 8.53 ± 1.7 µM
18 | N#Cc1ccc(F)c(OCC(O)Cn2c(=N)n(Cc3ccccc3)c3ccccc32)c1 (centres unmarked) [Compound 17, 3-(3-(3-benzyl-2-imino-2,3-dihydro-1H-benzo[d]imidazol-1-yl)-2-hydroxypropoxy)-4-fluorobenzonitrile] | 8.27 ± 0.29 µM
19 | N=c1n(Cc2ccccc2)c2ccccc2n1CC(O)COc1cccc(Cl)c1 (centres unmarked) [Compound 18, 1-(3-benzyl-2-imino-2,3-dihydro-1H-benzo[d]imidazol-1-yl)-3-(3-chlorophenoxy)propan-2-ol] | 11.7 ± 2.1 µM
20 | N#Cc1cc(F)cc(OCC(O)Cn2c(=N)n(Cc3ccccc3)c3ccccc32)c1 (centres unmarked) [Compound 19, 3-(3-(3-benzyl-2-imino-2,3-dihydro-1H-benzo[d]imidazol-1-yl)-2-hydroxypropoxy)-5-fluorobenzonitrile] | 14.3 ± 1.5 µM
21 | Cc1cc(C)cc(OCC(O)Cn2c(=N)n(Cc3ccccc3)c3ccccc32)c1 (centres unmarked) [Compound 20, 1-(3-benzyl-2-imino-2,3-dihydro-1H-benzo[d]imidazol-1-yl)-3-(3,5-dimethylphenoxy)propan-2-ol] | 16 ± 2 µM
22 | COc1ccccc1OCC(O)Cn1c(=N)n(Cc2ccccc2)c2ccccc21 (centres unmarked) [Compound 21, 1-(3-benzyl-2-imino-2,3-dihydro-1H-benzo[d]imidazol-1-yl)-3-(2-methoxyphenoxy)propan-2-ol] | 19.3 ± 1.5 µM
23 | N=c1n(Cc2ccc(Cl)cc2)c2ccccc2n1CC(O)COc1ccccc1 (centres unmarked) [Compound 22, 1-(3-(4-chlorobenzyl)-2-imino-2,3-dihydro-1H-benzo[d]imidazol-1-yl)-3-phenoxypropan-2-ol] | 14.7 ± 2.1 µM
24 | N=c1n(Cc2ccc(Cl)cc2)c2ccccc2n1CC(O)COc1ccc(Cl)cc1 (centres unmarked) [Compound 23, 1-(3-(4-chlorobenzyl)-2-imino-2,3-dihydro-1H-benzo[d]imidazol-1-yl)-3-(4-chlorophenoxy)propan-2-ol] | 6.53 ± 3.9 µM
25 | COc1cccc(Cn2c(=N)n(CC(O)COc3ccc(C)cc3)c3ccccc32)c1 (centres unmarked) [Compound 24, 1-(2-imino-3-(3-methoxybenzyl)-2,3-dihydro-1H-benzo[d]imidazol-1-yl)-3-(p-tolyloxy)propan-2-ol] | 13.7 ± 4.4 µM
26 | Cc1ccc(OCC(O)Cn2c(=N)n(C)c3ccccc32)cc1 (centres unmarked) [Compound 25, 1-(2-imino-3-methyl-2,3-dihydro-1H-benzo[d]imidazol-1-yl)-3-(p-tolyloxy)propan-2-ol] | 13 ± 2.6 µM
27 | Cn1c(=N)n(CC(O)COc2ccc(C(F)(F)F)cc2)c2ccccc21 (centres unmarked) [Compound 26, 1-(2-imino-3-methyl-2,3-dihydro-1H-benzo[d]imidazol-1-yl)-3-(4-(trifluoromethyl)phenoxy)propan-2-ol] | 6.97 ± 2 µM

test system: Kir7.1; experiment: not given; details: read-out: IC50 Kir7.1; ref Lewis et al., [2009]; cited from earlier work

Row | Compound | IC50
28 | O=[N+]([O-])c1ccc(CN2CCOCCOCCN(Cc3ccc([N+](=O)[O-])cc3)CCOCC2)cc1 [VU590, 7,13-bis[(4-nitrophenyl)methyl]-1,4,10-trioxa-7,13-diazacyclopentadecanedihydrochloride] | ~8 µM

test system: Kir1.1; experiment: not given; details: read-out: Kir1.1 inhibitor potency; ref Lewis et al., [2009]; cited from earlier work

Row | Compound | IC50
29 | O=[N+]([O-])c1ccc(CN2CCOCCOCCN(Cc3ccc([N+](=O)[O-])cc3)CCOCC2)cc1 [VU590, 7,13-bis[(4-nitrophenyl)methyl]-1,4,10-trioxa-7,13-diazacyclopentadecanedihydrochloride] | ~0.3 µM
